Results of several laboratories.
Converted amounts (≈) assume the structure as drawn.

Structure (SMILES) | organism | test | test system | conditions | quantity | result
Cc1ccc(N=Nc2c(N)nn3c(-c4ccc(C)cc4)cc(-c4ccc(OCc5ccccc5)cc4)nc23)cc1 | Saccharomyces cerevisiae | microbial growth, broth dilution | ATCC9763 | – | MIC | 62.5 µg/mL (≈ 119 µM)
CCOC(=O)C1=C(CN2CCC(C(=O)Nc3ccccc3B3OC(C)(C)C(C)(C)O3)C2)NC(c2nccs2)=NC1c1ccc(F)cc1Br (stereo not drawn) | Hepatitis B virus | viral replication, inhibitor, qPCR | HepDES19 | 72 h | EC50 | 3.17 µM
CNC(=S)NN=Cc1ccc(C)cc1 | Leishmania tropica | parasite growth, MTT | – | 72 h, promastigote | IC50 | 1050 µM
CCOC(=O)C1=C(CN2CCN(Cc3ccccc3B(O)O)CC2)NC(c2nccs2)=NC1c1ccc(F)cc1Br (stereo not drawn) | Hepatitis B virus | viral replication, inhibitor, qPCR | HepDES19 | 72 h | EC50 | 1.47 µM
O=[N+]([O-])C1=Cc2ccccc2OC1c1ccccc1Cl (stereo not drawn) | Leishmania tropica | parasite growth | THP-1 | 72 h, intracellular, amastigote | IC50 | 164 µg/mL
Nc1nn2c(-c3ccco3)cc(-c3ccc(OCc4ccccc4)cc3)nc2c1N=Nc1ccc(F)cc1 | Saccharomyces cerevisiae | microbial killing, broth dilution | ATCC9763 | – | MFC | 62.5 µg/mL (≈ 124 µM)
O=[N+]([O-])C1=Cc2ccccc2OC1c1ccc(OCc2ccc(F)cc2)cc1 (stereo not drawn) | Leishmania tropica | parasite growth | THP-1 | 72 h, intracellular, amastigote | IC50 | 181 µg/mL
CC(=O)N1CCN(c2ccc(OCC3COC(Cn4ccnc4)(c4ccc(Cl)cc4Cl)O3)cc2)CC1 (stereo not drawn) | Saccharomyces cerevisiae | microbial killing, broth dilution | ATCC9763 | – | MFC | 15.6 µg/mL (≈ 29.4 µM)
O=[N+]([O-])C1=Cc2ccccc2OC1c1ccc(F)cc1 (stereo not drawn) | Leishmania tropica | parasite growth | THP-1 | 72 h, intracellular, amastigote | IC50 | 147 µg/mL
COc1ccc(N=Nc2c(N)nn3c(-c4ccc(C)cc4)cc(-c4ccc(OCc5ccccc5)cc4)nc23)cc1 | Saccharomyces cerevisiae | microbial growth, broth dilution | ATCC9763 | – | MIC | 31.3 µg/mL (≈ 57.9 µM)
CCOC(=O)C1=C(CN2CCCC2C(=O)Nc2ccc(B3OC(C)(C)C(C)(C)O3)cc2)NC(c2nccs2)=NC1c1ccc(F)cc1Br (stereo not drawn) | Hepatitis B virus | viral replication, inhibitor, qPCR | HepDES19 | 72 h | EC50 | 0.37 µM
CNC(=S)NN=Cc1ccc(OC)cc1 | Leishmania tropica | parasite growth | J774.A1 | 72 h, intracellular, amastigote | IC50 | 22.7 µM
Cc1ccc(COc2cccc(C3Oc4ccccc4C=C3[N+](=O)[O-])c2)cc1 (stereo not drawn) | Leishmania tropica | parasite growth | THP-1 | 72 h, intracellular, amastigote | IC50 | 162 µg/mL
CCOC(=O)C1=C(CN2CCC[C@H]2C(=O)Nc2ccc(B(O)O)cc2)NC(c2nccs2)=N[C@@H]1c1ccc(F)cc1Br | Hepatitis B virus | viral replication, inhibitor, qPCR | HepDES19 | 72 h | EC50 | 33.3 µM
C[C@@H]1[C@H](O)[C@@H](C)/C=C/C=C/C=C/C=C/C=C/C=C/C=C/[C@H](O[C@@H]2O[C@H](C)[C@@H](O)[C@H](N)[C@@H]2O)C[C@@H]2O[C@](O)(C[C@@H](O)C[C@@H](O)[C@H](O)CC[C@@H](O)C[C@@H](O)CC(=O)O[C@H]1C)C[C@H](O)[C@H]2C(=O)O | Leishmania tropica | parasite growth | J774.A1 | 72 h, intracellular, amastigote | IC50 | 27.9 µM
O=[N+]([O-])C1=Cc2ccccc2OC1c1cccc(Cl)c1 (stereo not drawn) | Leishmania tropica | parasite growth | THP-1 | 72 h, intracellular, amastigote | IC50 | 151 µg/mL
C[C@@H]1[C@H](O)[C@@H](C)/C=C/C=C/C=C/C=C/C=C/C=C/C=C/[C@H](O[C@@H]2O[C@H](C)[C@@H](O)[C@H](N)[C@@H]2O)C[C@@H]2O[C@](O)(C[C@@H](O)C[C@@H](O)[C@H](O)CC[C@@H](O)C[C@@H](O)CC(=O)O[C@H]1C)C[C@H](O)[C@H]2C(=O)O | Saccharomyces cerevisiae | microbial growth, broth dilution | BY4741 | 48 h | MIC | 0.25 µg/mL (≈ 0.271 µM)

Structure (SMILES) | organism | test | test system | conditions | quantity | result
Cc1ccc(-c2cc(-c3ccc(OCc4ccccc4)cc3)nc3c(N=Nc4ccc(F)cc4)c(N)nn23)cc1 | Saccharomyces cerevisiae | microbial growth, broth dilution | ATCC9763 | – | MIC | 62.5 µg/mL (≈ 118 µM)
CCCCN1CN(CC(=O)O)CSC1=S | Leishmania tropica | parasite growth, MTT | – | 48 h, promastigote | IC50 | 94.1 µM
CNC(=S)NN=Cc1ccc(Br)cc1 | Leishmania tropica | parasite growth, MTT | – | 72 h, promastigote | IC50 | 92.3 µM
COc1ccc(N=Nc2c(N)nn3c(-c4ccco4)cc(-c4ccc(OCc5ccccc5)cc4)nc23)cc1 | Saccharomyces cerevisiae | microbial killing, broth dilution | ATCC9763 | – | MFC | 125 µg/mL (≈ 242 µM)
S=C(NN=Cc1ccc(Br)cc1)Nc1cccnc1 | Leishmania tropica | parasite growth, MTT | – | 72 h, promastigote | IC50 | 551 µM
OC(Cn1cncn1)(Cn1cncn1)c1ccc(F)cc1F | Saccharomyces cerevisiae | microbial growth, broth dilution | BY4741 | 48 h | MIC | 4 µg/mL (≈ 13.1 µM)
CNC(=S)NN=Cc1ccc(F)cc1 | Leishmania tropica | parasite growth | J774.A1 | 72 h, intracellular, amastigote | IC50 | 762 µM
CCOC(=O)C1=C(CN2CCC(C(=O)Nc3ccc(B(O)O)cc3)C2)NC(c2nccs2)=NC1c1ccc(F)cc1Br (stereo not drawn) | Hepatitis B virus | viral replication, inhibitor, qPCR | HepDES19 | 72 h | EC50 | 0.5 µM
Cc1ccc(C2Oc3ccccc3C=C2[N+](=O)[O-])cc1 (stereo not drawn) | Leishmania tropica | parasite growth | THP-1 | 72 h, intracellular, amastigote | IC50 | 164 µg/mL
COc1ccc(N=Nc2c(N)nn3c(-c4ccc(Cl)cc4Cl)cc(-c4ccc(OCc5ccccc5)cc4)nc23)cc1 | Saccharomyces cerevisiae | microbial killing, broth dilution | ATCC9763 | – | MFC | 500 µg/mL (≈ 840 µM)
CCOC(=O)C1=C(CN2CCCC2C(=O)Nc2cccc(B(O)O)c2)NC(c2nccs2)=NC1c1ccc(F)cc1Br (stereo not drawn) | Hepatitis B virus | viral replication, inhibitor, qPCR | HepDES19 | 72 h | EC50 | 0.47 µM
Cc1ccc(N=Nc2c(N)nn3c(-c4ccc(Cl)cc4Cl)cc(-c4ccc(OCc5ccccc5)cc4)nc23)cc1 | Saccharomyces cerevisiae | microbial growth, broth dilution | ATCC9763 | – | MIC | 31.3 µg/mL (≈ 54 µM)
CNC(=S)NN=Cc1ccc(OC)c(OC)c1 | Leishmania tropica | parasite growth, MTT | – | 72 h, promastigote | IC50 | 258 µM
CCOC(=O)C1=C(CN2CCN(Cc3cccc(B(O)O)c3)CC2)NC(c2nccs2)=NC1c1ccc(F)cc1Br (stereo not drawn) | Hepatitis B virus | viral replication, inhibitor, qPCR | HepDES19 | 72 h | EC50 | 1.27 µM
COc1ccc(C=NNC(=S)Nc2cccnc2)cc1OC | Leishmania tropica | parasite growth, MTT | – | 72 h, promastigote | IC50 | > 1000 µM
O=[N+]([O-])C1=Cc2ccccc2OC1c1cccc(OCc2ccc([N+](=O)[O-])cc2)c1 (stereo not drawn) | Leishmania tropica | parasite growth | THP-1 | 72 h, intracellular, amastigote | IC50 | 144 µg/mL
